Values joined by “and” are separate entries in the source; they are usually repeats but may differ in a detail not shown here. Equal entries are not always repeated. Where only a bound is given, the exact number is not on record here.

The target in data set [1] is T1, DnaK-DnaJ (Escherichia coli, UniProt P0A6Y8). The data set can be described thus: DnaJ-stimulated ATPase activity of DnaK. It is filed as biochemical. To be noted: result in words. Put shortly: (§1)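 Purified E. coli DnaK, DnaJ and GrpE (His-tagged, tag removed by TEV) and the synthetic NRLLLTG peptide. DnaK at 0.6 μM unless noted, with co-chaperone at stated levels, in 100 mM Tris-HCl, 20 mM KCl, 6 mM MgCl2, pH 7.4. Test compound added from DMSO stock. Phosphate release read by malachite green adaptation (absorbance 620 nm). Michaelis-Menten fit. Triplicates, three independent experiments.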
T1 sequence (P0A6Y8 whole entry): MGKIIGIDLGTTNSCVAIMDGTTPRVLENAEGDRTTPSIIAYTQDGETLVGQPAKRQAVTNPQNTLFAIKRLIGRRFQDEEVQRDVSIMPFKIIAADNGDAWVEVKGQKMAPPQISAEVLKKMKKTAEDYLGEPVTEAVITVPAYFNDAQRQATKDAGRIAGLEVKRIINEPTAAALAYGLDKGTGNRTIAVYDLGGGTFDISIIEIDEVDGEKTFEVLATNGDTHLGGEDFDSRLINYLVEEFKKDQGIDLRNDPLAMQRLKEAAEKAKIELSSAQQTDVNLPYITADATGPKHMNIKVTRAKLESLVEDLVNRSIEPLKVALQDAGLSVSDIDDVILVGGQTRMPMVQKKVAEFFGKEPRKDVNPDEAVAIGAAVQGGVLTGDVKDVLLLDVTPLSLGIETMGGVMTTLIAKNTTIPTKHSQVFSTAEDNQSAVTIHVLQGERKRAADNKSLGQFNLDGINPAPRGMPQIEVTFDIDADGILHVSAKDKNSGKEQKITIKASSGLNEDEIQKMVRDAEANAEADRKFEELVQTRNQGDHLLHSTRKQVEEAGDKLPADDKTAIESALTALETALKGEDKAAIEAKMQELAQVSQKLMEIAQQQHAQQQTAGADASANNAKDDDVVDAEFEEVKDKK

Data set [2] concerns the target T2, DnaK-GrpE (Escherichia coli, UniProt P0A6Y8). Kind of data set: GrpE-stimulated ATPase activity of DnaK. It is filed as biochemical. The settings on record: for Inhibition of the DnaK-GrpE combination (ATPase): result in words. The method in brief:
as §1

Data set [3] can be described thus: Solubility. To be noted: result in words. It is filed as physicochemical.
For data set [4], the target named is GrpE (Escherichia coli, UniProt P09372). The data set can be described thus: Isothermal calorimetry, binding to GrpE. (In general: ITC needs no label: the signal is the heat of the interaction.)
Chain of GrpE (P09372 whole entry): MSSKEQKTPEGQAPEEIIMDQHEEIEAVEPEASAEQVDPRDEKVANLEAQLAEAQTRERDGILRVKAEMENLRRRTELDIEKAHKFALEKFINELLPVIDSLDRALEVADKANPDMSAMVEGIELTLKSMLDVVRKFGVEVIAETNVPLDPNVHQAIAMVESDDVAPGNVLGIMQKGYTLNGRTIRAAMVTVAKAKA
Data set [5] addresses DnaK-peptide (Escherichia coli, UniProt P0A6Y8). Kind of data set: Peptide substrate. It is filed as biochemical. To be noted: NRLLLTG peptide; result in words. Put shortly: as §1
Data set [6] addresses DnaK D233A (Escherichia coli, UniProt P0A6Y8, D233A). The data set can be described thus: GrpE-stimulation of DnaK control mutant D233A, ATPase assay. It is filed as biochemical. To be noted: identical to wild type.
The target in data set [7] is T2, DnaK-GrpE. The data set can be described thus: Fluorescence-quenching assay, physical interaction between DnaK and GrpE. To be noted: result in words. It is filed as binding.
Data set [8] deals with DnaK R56A (Escherichia coli, UniProt P0A6Y8, R56A). The data set can be described thus: GrpE-stimulation of DnaK mutant R56A, ATPase assay. It is filed as biochemical. The settings on record: result in words.
Chain of DnaK R56A (P0A6Y8 whole entry R56A): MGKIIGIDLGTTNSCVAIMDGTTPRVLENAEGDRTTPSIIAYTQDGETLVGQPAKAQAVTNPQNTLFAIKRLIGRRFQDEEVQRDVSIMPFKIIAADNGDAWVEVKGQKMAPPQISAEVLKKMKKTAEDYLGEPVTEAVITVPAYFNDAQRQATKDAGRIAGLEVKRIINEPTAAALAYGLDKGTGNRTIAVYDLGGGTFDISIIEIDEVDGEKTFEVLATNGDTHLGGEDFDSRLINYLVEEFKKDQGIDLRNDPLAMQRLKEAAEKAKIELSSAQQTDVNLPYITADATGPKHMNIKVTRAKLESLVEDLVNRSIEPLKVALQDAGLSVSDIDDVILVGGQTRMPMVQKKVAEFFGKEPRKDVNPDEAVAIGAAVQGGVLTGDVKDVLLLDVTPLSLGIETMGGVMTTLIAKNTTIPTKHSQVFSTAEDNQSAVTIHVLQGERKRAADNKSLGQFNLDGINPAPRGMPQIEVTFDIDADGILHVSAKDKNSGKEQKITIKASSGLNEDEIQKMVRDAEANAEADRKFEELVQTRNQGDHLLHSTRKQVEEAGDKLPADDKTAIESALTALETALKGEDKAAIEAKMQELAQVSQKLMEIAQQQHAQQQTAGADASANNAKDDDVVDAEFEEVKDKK
Chain of DnaK R56A (P09372 whole entry, further chain): as the sequence (P09372 whole entry) above
The target of data set [9] is T3, DnaK (Escherichia coli, UniProt P0A6Y8). Kind of data set: Intrinsic ATPase activity of DnaK alone. To be noted: result in words. It is filed as biochemical. The method in brief: as §1
T3 sequence (P0A6Y8 whole entry): as the sequence (P0A6Y8 whole entry) above
Data set [10] addresses T3, DnaK. The data set can be described thus: Fluorescence polarization, binding of FAM-ATP to DnaK. To be noted: for Competition with FAM-ATP for binding to DnaK: FP assay, result in words. A general note: Fluorescence polarisation rises when a labelled molecule tumbles more slowly, as on binding a larger partner.
For data set [11], the target named is DnaK M89A (Escherichia coli, UniProt P0A6Y8, M89A). Kind of data set: GrpE-stimulation of DnaK mutant M89A, ATPase assay. It is filed as biochemical. The settings on record: result in words.
Chain of DnaK M89A (P09372 whole entry): as the sequence (P09372 whole entry) above
Chain of DnaK M89A (P0A6Y8 whole entry M89A): as the sequence (P0A6Y8 whole entry R56A) above, with A56R, M89A counted along it
The target of data set [12] is DnaJ (Escherichia coli, UniProt P08622). Kind of data set: Isothermal calorimetry, binding to DnaJ.
Chain of DnaJ (P08622 whole entry): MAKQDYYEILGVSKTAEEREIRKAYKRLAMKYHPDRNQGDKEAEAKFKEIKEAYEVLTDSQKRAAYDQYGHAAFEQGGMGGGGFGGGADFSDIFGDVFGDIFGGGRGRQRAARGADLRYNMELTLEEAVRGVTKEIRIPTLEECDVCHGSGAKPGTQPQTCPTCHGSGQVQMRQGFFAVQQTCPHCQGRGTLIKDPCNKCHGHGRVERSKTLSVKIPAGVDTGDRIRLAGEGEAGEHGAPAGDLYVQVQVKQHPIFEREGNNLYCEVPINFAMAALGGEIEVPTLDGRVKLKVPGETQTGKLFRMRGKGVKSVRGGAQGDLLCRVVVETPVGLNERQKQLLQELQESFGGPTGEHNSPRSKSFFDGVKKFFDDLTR
Data set [13] has as its target T3, DnaK. Kind of data set: Fluorescence polarization, binding of FITC-HLA peptide to DnaK. To be noted: FP assay; result in words.
In data set [14] the target is T1, DnaK-DnaJ. The data set can be described thus: Fluorescence-quenching assay, binding of labeled DnaJ to DnaK. The settings on record: not statistically significant (p = 0.07).
The target in data set [15] is T3, DnaK. The data set can be described thus: Intrinsic tryptophan fluorescence of DnaK. It is filed as binding. The method in brief:
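DnaK (5 μM) held in 25 mM HEPES, 10 mM KCl, 5 mM MgCl2, pH 7.5, with 1 mM ADP or ATP and test compound (e.g. 25 or 100 μM). Incubated 30 min at 37 °C in the dark. Excitation 290 nm; emission scanned 300–450 nm or read at 340 nm. Langmuir fit. Triplicate, three independent experiments.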

Where [16] appears, read: DnaK 5 μM, 25 μM or 100 μM compound.

T2 sequence (P09372 whole entry): as the sequence (P09372 whole entry) above
T2 sequence (P0A6Y8 whole entry): as the sequence (P0A6Y8 whole entry) above
Chain of DnaK-peptide (P0A6Y8 whole entry): as above
Chain of DnaK D233A (P0A6Y8 whole entry D233A): as the sequence (P0A6Y8 whole entry R56A) above, with A56R, D233A counted along it
Chain of DnaK D233A (P09372 whole entry, further chain): as the sequence (P09372 whole entry) above

With `O=c1c(O)c(-c2cc(O)c(O)c(O)c2)oc2cc(O)cc(O)c12` [Myr, myricetin], the “Inhibition of the DnaK-DnaJ combination (ATPase)” value in [1] was “only inhibitors of the DnaK-DnaJ combination”.
As to `CC(=O)O[C@H]1C[C@@H]2CC[C@@H]3[C@H](CC[C@@]4(C)[C@H]3C[C@H]([N+]3(C)CCCCC3)[C@@H]4OC(C)=O)[C@@]2(C)C[C@@H]1[N+]1(C)CCCCC1` [PaBr, pancuronium bromide], the “Inhibition of the DnaK-GrpE combination (ATPase)” value in data set [2] was “only inhibitors of the DnaK-GrpE combination”. The Solubility entry in data set [3] was “weakly soluble”.
As to `CCCc1nc2c(C)cc(-c3nc4ccccc4n3C)cc2n1Cc1ccc(-c2ccccc2C(=O)O)cc1` [Tel, telmisartan], the Kd in data set [4] and in [12] was greater than 100 µM in each case. In data set [5], the “Activity against DnaK-peptide substrate combination (ATPase)” value is reported as “little activity”. The “Fold increase in Km of GrpE stimulation, DnaK D233A” value in [6] was ~ 1.5 fold. The “Inhibition of the DnaK-GrpE combination (ATPase)” value in data set [2] is reported as “only inhibitors of the DnaK-GrpE combination”. Also, the “Fold increase in Km of GrpE stimulation, wild type DnaK” value in data set [2] (wild type DnaK) was ~ 1.5 fold. The “Effect on physical interaction between DnaK and GrpE” value in data set [7] is recorded as “no effect”. In addition, the “Inhibition of the DnaK-DnaJ combination (ATPase)” value in [1] is “little activity”. Moreover, the “Ability to block GrpE-stimulation of DnaK R56A” value in [8] was “resistant”. In addition, the “Activity against DnaK alone (intrinsic ATPase)” value in [9] was “little activity”. Further, the “Competition with FAM-ATP for binding to DnaK” value in data set [10] was “interfered with binding”. Also, the “Effect on FAM-ATP binding, fold” value in data set [10] (reduced nucleotide affinity) was found to be 2 fold. Besides, the “Ability to block GrpE-stimulation of DnaK M89A” value in data set [11] is listed as “resistant”. Besides, the “Effect on apparent affinity of DnaK for FITC-HLA” value in data set [13] is listed as “no effect”.
`COc1cc(C(=O)NS(=O)(=O)c2ccccc2C)ccc1Cc1cn(C)c2ccc(NC(=O)OC3CCCC3)cc12` [Zaf, zafirlukast]: the “Activity against DnaK-peptide substrate combination (ATPase)” value in [5] is reported as “has activity”. In [2], the IC50 was greater than 200 µM and the “Inhibition of the DnaK-GrpE combination (ATPase)” value is on record as “weak or no activity”. The “Inhibition of the DnaK-DnaJ combination (ATPase)” value in [1] is “only inhibitors of the DnaK-DnaJ combination”. The “Weakening of binding of DnaJ to DnaK, fold” value in data set [14] is ~ 1.8 fold and ~ 2 fold. Also, in data set [9], the “Activity against DnaK alone (intrinsic ATPase)” value is “weak or no activity”. Besides, the Kd in [15] (Apparent affinity KD for ATP-bound DnaK, ATP-bound DnaK) was greater than 100 µM. Besides, the Kd in data set [15] (Apparent affinity KD for DnaK in the presence of ADP, ADP 1 mM) was determined as 52 ± 12 µM. Further, in data set [15] (setting [16]), the “Decrease of tryptophan fluorescence intensity at 342 nm” value was ~ 25% and the “Shift of tryptophan fluorescence peak” value was ~ 2 nm. The “Effect on Trp fluorescence in the ATP-bound states” value in [15] (p = 0.06, result in words) is “no effect”. Besides, the “Competition with FAM-ATP for binding to DnaK” value in data set [10] is listed as “unable to compete”. Also, in [13], the “Effect on apparent affinity of DnaK for FITC-HLA” value was “enhanced the apparent affinity”.

Broadly, the IC50 is the concentration needed to halve the response being measured.

Source of the values: article PMC3783524 (ACS chemical biology, 2013).
